# Screening results: PubChem BioAssay, The Scripps Research Institute Molecular Screening Center
# This is a sample that favours compounds with a hit; in the whole collection about 2.2% have one here.
# LEDGF integ inh: blocks HIV-1 LEDGF/p75-dependent DNA integration | TR-FRET IN-LEDGF/p75 DNA integration, Eu/Cy5 | 0.64% of 370,000 active | inhibition, % at 3.7 µM;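 active = inhibition above the screen-wide mean plus 3 SD, cut at about 13% in these data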;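 also: signal is the Cy5 over europium emission ratio at 671 and 618 nm; 0% = plate median of compound wells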
# SIAE primary: blocks human sialic acid acetylesterase; inhibition, % at 9.66 µM; Q9HAT2; SIAE FP-Rh probe binding, fluorescence polarization; AID 1053197; 0.69% of 370,000 active;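 active = inhibition above a cutoff: mean of compounds within the control limits plus 3 SD of those, cut at about 17% in these data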;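 also: 0% = plate median of compound wells and 100% = probe without SIAE protein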
# TCR CD3 inh: human TCR-CD3 binding inhibition | TAMRA-labeled TCR probe fluorescence, biochemical | inhibition, % at 9.4 µM | 0.37% of 360,000 active | AID 651800;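 also: recombinant mutant TCR 2C K166C tagged with TAMRA read by polarization; 0% = receptor in buffer alone and 100% = receptor with positive control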
# HTRA1 inhibitor: HTRA1 (human) protease inhibition; Q92743; 0.5% of 340,000 active; recombinant HTRA1, FP-rhodamine activity-based probe, fluorescence polarization; inhibition, % at 5.96 µM; in the data active = inhibition above about 36%;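 also: 0% = enzyme with DMSO and 100% = wells lacking enzyme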
# Target sequence (Q92743 whole entry, looked up): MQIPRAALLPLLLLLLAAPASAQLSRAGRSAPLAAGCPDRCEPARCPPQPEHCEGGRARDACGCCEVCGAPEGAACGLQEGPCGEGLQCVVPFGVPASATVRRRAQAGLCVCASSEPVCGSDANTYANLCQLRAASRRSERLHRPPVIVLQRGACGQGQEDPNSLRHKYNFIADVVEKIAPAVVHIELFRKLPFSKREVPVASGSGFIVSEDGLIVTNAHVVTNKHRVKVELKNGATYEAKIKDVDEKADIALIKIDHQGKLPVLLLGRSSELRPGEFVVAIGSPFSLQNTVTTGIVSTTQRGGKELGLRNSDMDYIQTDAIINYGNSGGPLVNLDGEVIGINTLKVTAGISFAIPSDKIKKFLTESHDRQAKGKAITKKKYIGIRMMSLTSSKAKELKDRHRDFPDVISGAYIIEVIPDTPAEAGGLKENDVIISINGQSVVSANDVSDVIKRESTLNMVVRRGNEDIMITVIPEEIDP
# mABHD4 FP: ABHD4 (mouse) inhibition, primary FP screen; AID 720543; Q8VD66; 0.54% of 370,000 active; inhibition, % at 8.92 µM; purified mABHD4, FP-Rh probe fluorescence polarization;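 active = inhibition exceeding the mean over every tested compound plus 3 SD, cut at about 30% in these data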;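 also: 0% = plate median of compound wells and 100% = S159A mutant with DMSO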
#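 System: mouse ABHD4 enzyme, wild type / Medium: HEPES pH 7.0, NaCl, Pluronic buffer / Reagent: FP-Rh activity-based fluorescent probe / Control set: S159A mutant high control, sample median low control / Detection: fluorescence polarization with parallel and perpendicular emission, 525/598 nm / Schedule: 45 min + 60 min at 25 °C / Compound dosing: 8.92 µM, single dose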
# TDP2 inh: TDP2 (human) inhibition, absorbance primary screen; recombinant TDP2, T5PNP hydrolysis, p-nitrophenol absorbance 415 nm; inhibition, % at 12.8 µM; 0.34% of 370,000 active; AID 720702;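 active = inhibition above the mean of all tested compounds plus 3 SD, set per campaign, cut at about 25% in these data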;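 also: 0% = DMSO with enzyme and 100% = buffer with substrate but no TDP2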
#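 Test system: Human TDP2 enzyme | Reagent: 5 mM T5PNP | Compound dosing: 12.8 µM single point, 1% DMSO | Incubation: Enzyme reaction with compound for 2 h at 37 °C | Technique: p-Nitrophenol epi absorbance | Read-out: % inhibition relative to enzyme-containing and enzyme-free wells | Benchmarks: High control without enzyme, low control DMSO plus TDP2 | Replicates: Singlicate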
# BSA TAMRA ctr: BSA probe counter-screen for TCR-CD3 inhibitors | shares compounds with TCR CD3 inh | TAMRA-labeled BSA probe fluorescence counterscreen | inhibition, % at 9.4 µM | 10% of 1,200 active; in the data active = inhibition above about 23%;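 also: 0% = buffer low control and 100% = reference high control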
# TCR-CD3 conf: confirmation of human TCR-CD3 interaction inhibitors. shares compounds with TCR CD3 inh. TAMRA-labeled TCR probe fluorescence binding assay. 48% of 1,200 active. inhibition, % at 9.4 µM
# * marks the source's active call; other numbers are inactive results; / = no result given. Rule as the data show it, unless noted: active = inhibition above about 19%; inactive = the rest.
SMILES,LEDGF integ inh,SIAE primary,TCR CD3 inh,HTRA1 inhibitor,mABHD4 FP,TDP2 inh,BSA TAMRA ctr,TCR-CD3 conf
C=C(C)CSc1nc2sc(C)c(C)c2c(=O)n1C,-2,-1,/,/,6,1,/,/
Cc1nn(-c2ccccc2)c(Cl)c1C(=O)NCC(C)c1ccccc1 (configuration not stated),1,7,130*,-13,-10,5,-3,0
CC1CCCCN1C(=O)CSc1nnc(-c2ccccc2O)o1 (configuration not stated),1,9,27*,21,2,-2,13,21*
O=S(=O)(Nc1cccc2ncccc12)c1cccc(C(F)(F)F)c1,1,1,20*,-4,-42,1,3,8
Oc1ccc(-c2csc(Nc3ncccn3)n2)c(O)c1,3,-5,-6,4,-1,-3,/,/
O=C(NNC(=O)c1cc(-c2ccncc2)nc2ccccc12)c1ccccc1O,-8,-1,28*,20,8,-13,-10,21*
COC(=O)[C@]12C[C@H](CC(=O)NCc3ccc(C)o3)C(=O)N(Cc3ccc(Cl)cc3Cl)C1=C[C@H](COCc1ccccc1)O[C@@H]2C,0,-2,/,/,-10,-7,/,/
N#CCCn1cc(CNC2CCC(O)CC2)c2ccccc21 (configuration not stated),-1,5,5,-1,3,-9,/,/
COc1c(F)c(F)c(C(=O)Nc2ccc(-c3nc4ccccc4[nH]3)cc2)c(F)c1F,2,2,2,-1,4,-8,/,/
CCOc1ccc(/C=N/O)cc1,1,-2,2,2,-10,-6,/,/
Cc1cc(NC(=O)Cc2cn(Cc3ccccc3)c3ccccc23)ccc1Oc1cccnc1,1,-16,0,/,-19,-5,/,/
O=C1/C(=C\c2cccc([N+](=O)[O-])c2O)SC(=S)N1Cc1ccccc1,-4,-6,82*,9,-27,1,-89,9
O=C(COC(=O)CCCCCN=C1NS(=O)(=O)c2ccccc21)Nc1ccc(Cl)c(Cl)c1,2,-119,19*,-76,1,-3,7,10
OC[C@@H](O)C(O)[C@@H](O)CO (some centres not stated),0,-2,47*,/,7,7,1,0
CCN(CC)Cc1c(O)c(Cl)cc2c3c(c(=O)oc12)CCCC3,6,-3,22*,-1,29,-9,-4,-2
Cc1[nH][nH]c(=O)c1C(c1ccc(-c2cccc(Cl)c2)o1)c1c(C)[nH][nH]c1=O,/,/,/,23,/,/,/,/
O=C(NN1C(=O)/C(=C/C=C/c2ccccc2)SC1=S)c1ccncc1,1,0,-5,0,-13,-13,/,/
COCCCNC(=O)C[C@H]1C[C@@]2(C(=O)OC)C(=C[C@H](COCc3ccccc3)O[C@@H]2C)N(Cc2ccco2)C1=O,0,-1,/,/,0,3,/,/
CCc1ccc(NC(=O)NNC(=O)c2cc3ccccc3cc2O)cc1,-4,2,18,16,6,-13,/,/
Cc1cccc(C(=O)Oc2ccccc2/C=N/NC(=O)c2ccc(NC(=O)C(C)(C)C)cc2)c1,-6,-66,24*,-90,-111,2,17,43*
Cc1cc([N+](=O)[O-])cc(/C=N/n2c(C)nc3ccccc3c2=O)c1O,-2,10,45*,6,1,0,-15,45*
CCOP(=O)(OCC)C(NC(=O)Nc1ccc(Cl)cc1)C(=O)N(CC)CC (configuration not stated),-3,-7,21*,-2,-3,-7,0,1
